{"source": "ChEMBL document CHEMBL1129569", "about": "“Synthesis and anticonvulsant activities of N-Benzyl-2-acetamidopropionamide derivatives” (J Med Chem, 1996)", "key": {"Mus musculus [1]": {"system": "Mus musculus", "test": "Effective dose against maximal electroshock seizure in mice after intraperitoneal administration", "assay_type": "functional", "summary_of_the_method": "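Mice, ip; compounds suspended in 0.5% (w/v) methylcellulose in water, 0.01 mL/g body weight. Butacaine-containing saline electrolyte was dropped on the eyes, then corneal electrodes delivered 60-cycle AC, 50 mA, 0.2 s. The endpoint was abolition of hindlimb tonic extension.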"}, "[2]": {"test": "(§1) Neurotoxic toxicity was evaluated by rotarod test after intraperitoneal administration", "assay_type": "organism-based", "conditions": "mouse, in vivo, ip", "summary_of_the_method": "(§2)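 Mice, ip, in 0.5% methylcellulose suspension. Impairment was defined as failure to stay balanced for 1 min on a 1 in. knurled rod turning at 6 rpm, in each of three successive trials.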"}, "[3]": {"test": "Protective index between TD50/MES ED50 when administered intraperitoneally to mouse", "assay_type": "ADME, organism-based", "conditions": "in vivo, ip, read-out: PI"}, "[4]": {"test": "Neurotoxic toxicity in mice was evaluated by rotarod test after intraperitoneal administration", "assay_type": "organism-based", "conditions": "mouse, in vivo, ip", "summary_of_the_method": "as §2"}, "[5]": {"test": "Protective index between TD50/MES ED50 when administered intraperitoneally to mice", "assay_type": "ADME, organism-based", "conditions": "mouse, in vivo, ip; read-out: PI"}, "Rattus norvegicus": {"system": "Rattus norvegicus", "test": "Effective dose against maximal electroshock seizure in rat after oral administration", "assay_type": "functional", "summary_of_the_method": "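Male Sprague Dawley rats dosed orally with a suspension in 0.5% (w/v) methylcellulose in water. After anaesthetic electrolyte eye drops, corneal 60-cycle AC was applied at 150 mA for 0.2 s. Protection meant abolition of hindlimb tonic extensor.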"}, "[6]": {"test": "Neurotoxic toxicity against Rat was evaluated by rotarod test afte oral administration", "assay_type": "organism-based", "conditions": "in vivo"}, "[7]": {"test": "Protective index between TD50/MES ED50 when administered orally to rat", "assay_type": "ADME, organism-based", "conditions": "in vivo, po, read-out: PI", "summary_of_the_method": "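Rats, oral. PI = TD50 (ataxia, gait and placing-response assessment) / MES ED50 (150 mA, 0.2 s corneal shock), with both taken at the time of peak effect.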"}, "[8]": {"test": "Neurotoxic toxicity was evaluated by rotarod test after intraperitoneal administration determined from horizontal screen test", "assay_type": "organism-based", "conditions": "mouse, in vivo, ip"}, "Mus musculus [9]": {"system": "Mus musculus", "test": "as §1", "assay_type": "organism-based", "conditions": "in vivo, ip", "summary_of_the_method": "as §2"}, "[10]": {"test": "Neurotoxic toxicity against Rat was evaluated by rotarod test afte oral administration <250", "assay_type": "organism-based", "conditions": "in vivo"}, "[11]": {"conditions": "Mus musculus, ip, read-out: ED50"}}, "note": "Where “and” joins values, the source holds several entries; their conditions need not be identical. Equal values may be shown once.", "data": [{"smiles": "CCNCC(NC(C)=O)C(=O)NCc1ccccc1", "note": "(centres undefined)", "values": [{"measurement": "ED50", "setting": "Mus musculus [1]; [11]", "result": "> 100", "unit": "mg/kg"}, {"measurement": "TD50", "setting": "[2]", "result": 100, "unit": "mg/kg"}]}, {"smiles": "CC(=O)N[C@H](CO)C(=O)NCc1ccccc1", "values": [{"measurement": "ED50", "setting": "Mus musculus [1]; [11]", "result": 53, "unit": "mg/kg"}, {"measurement": "selectivity ratio", "setting": "[3]", "result": "> 9.4"}, {"measurement": "TD50", "setting": "[4]", "result": "> 500", "unit": "mg/kg"}]}, {"smiles": "CC(=O)NC(NO)C(=O)NCc1ccccc1", "note": "(centres undefined)", "values": [{"measurement": "ED50", "setting": "Mus musculus [1]; [11]", "result": 100, "unit": "mg/kg"}]}, {"smiles": "COC[C@@H](NC(C)=O)C(=O)NCc1cccc(F)c1", "values": [{"measurement": "ED50", "setting": "Mus musculus [1]; [11]", "result": 6.9, "unit": "mg/kg"}, {"measurement": "selectivity ratio", "setting": "[5]", "result": 6.7}, {"measurement": "TD50", "setting": "[2]", "result": 46, "unit": "mg/kg"}, {"measurement": "ED50", "setting": "Rattus norvegicus", "result": 6.9, "unit": "mg/kg"}, {"measurement": "TD50", "setting": "[6]", "result": "> 400", "unit": "mg/kg"}, {"measurement": "selectivity ratio", "setting": "[7]", "result": "> 58"}]}, {"smiles": "CC(=O)NC(CI)C(=O)NCc1ccccc1", "note": "(centres undefined)", "values": [{"measurement": "TD50", "setting": "[2]", "result": 300, "unit": "mg/kg"}]}, {"smiles": "CON(C)C(NC(C)=O)C(=O)NCc1ccccc1", "note": "(centres undefined)", "values": [{"measurement": "ED50", "setting": "Mus musculus [1]; [11]", "result": 6.7, "unit": "mg/kg"}, {"measurement": "selectivity ratio", "setting": "[5]", "result": 7.6}, {"measurement": "TD50", "setting": "[8]", "result": 51, "unit": "mg/kg"}]}, {"smiles": "CC(=O)NC(C)C(=O)NCc1ccccc1", "note": "(centres undefined)", "values": [{"measurement": "selectivity ratio", "setting": "[5]", "result": 5.9}, {"measurement": "ED50", "setting": "Rattus norvegicus", "result": 48, "unit": "mg/kg"}, {"measurement": "selectivity ratio", "setting": "[7]", "result": "> 21"}]}, {"smiles": "CNCC(NC(C)=O)C(=O)NCc1ccccc1", "note": "(centres undefined)", "values": [{"measurement": "ED50", "setting": "Mus musculus [1]", "result": "<300 mg/kg and >100 mg/kg"}, {"measurement": "TD50", "setting": "Mus musculus [9]", "result": "< 300 mg/kg and > 100 mg/kg"}]}, {"smiles": "CC(=O)NC(CN)C(=O)NCc1ccccc1", "note": "(centres undefined)", "values": [{"measurement": "ED50", "setting": "Mus musculus [1]; [11]", "result": "> 100", "unit": "mg/kg"}, {"measurement": "TD50", "setting": "[2]", "result": "> 100", "unit": "mg/kg"}]}, {"smiles": "CCOCC(NC(C)=O)C(=O)NCc1ccccc1", "note": "(centres undefined)", "values": [{"measurement": "selectivity ratio", "setting": "[3]", "result": 4.6}, {"measurement": "TD50", "setting": "[2]", "result": 78, "unit": "mg/kg"}, {"measurement": "ED50", "setting": "Rattus norvegicus", "result": 19, "unit": "mg/kg"}, {"measurement": "selectivity ratio", "setting": "[7]", "result": "> 26"}]}, {"smiles": "CC(=O)NC(CBr)C(=O)NCc1ccccc1", "note": "(centres undefined)", "values": [{"measurement": "TD50", "setting": "Mus musculus [9]", "result": "> 100 mg/kg and < 300 mg/kg"}]}, {"smiles": "CC(=O)NC(CO)C(=O)NCc1ccccc1", "note": "(centres undefined)", "values": [{"measurement": "ED50", "setting": "Mus musculus [1]", "result": ">100 mg/kg and <300 mg/kg"}, {"measurement": "TD50", "setting": "[8]", "result": "< 300", "unit": "mg/kg"}]}, {"smiles": "CC(=O)NC(CN1CCOCC1)C(=O)NCc1ccccc1", "note": "(centres undefined)", "values": [{"measurement": "ED50", "setting": "Mus musculus [1]", "result": "<300 mg/kg and >100 mg/kg"}, {"measurement": "TD50", "setting": "[2]", "result": "> 300", "unit": "mg/kg"}]}, {"smiles": "CC(=O)NC(CCl)C(=O)NCc1ccccc1", "note": "(centres undefined)", "values": [{"measurement": "ED50", "setting": "Mus musculus [1]; [11]", "result": 100, "unit": "mg/kg"}, {"measurement": "TD50", "setting": "Mus musculus [9]", "result": "< 300 mg/kg and > 100 mg/kg"}]}, {"smiles": "COC[C@H](NC(C)=O)C(=O)NCc1ccccc1", "values": [{"measurement": "ED50", "setting": "Mus musculus [1]", "result": ">100 mg/kg and <300 mg/kg"}, {"measurement": "TD50", "setting": "[4]", "result": "> 300", "unit": "mg/kg"}, {"measurement": "ED50", "setting": "Rattus norvegicus", "result": "> 30", "unit": "mg/kg"}, {"measurement": "TD50", "setting": "[6]", "result": "> 30", "unit": "mg/kg"}]}, {"smiles": "CONC(NC(C)=O)C(=O)NCc1ccccc1", "note": "(centres undefined)", "values": [{"measurement": "ED50", "setting": "Mus musculus [1]; [11]", "result": 6.2, "unit": "mg/kg"}, {"measurement": "selectivity ratio", "setting": "[5]", "result": 7.4}]}, {"smiles": "CC(=O)NC(CN(C)C)C(=O)NCc1ccccc1", "note": "(centres undefined)", "values": [{"measurement": "TD50", "setting": "[2]", "result": "> 300", "unit": "mg/kg"}]}, {"smiles": "CSCC(NC(C)=O)C(=O)NCc1ccccc1", "note": "(centres undefined)", "values": [{"measurement": "TD50", "setting": "Mus musculus [9]", "result": "< 300 mg/kg and > 100 mg/kg"}]}, {"smiles": "COC[C@@H](NC(C)=O)C(=O)NCc1ccc(F)cc1", "values": [{"measurement": "ED50", "setting": "Mus musculus [1]; [11]", "result": 4.2, "unit": "mg/kg"}, {"measurement": "selectivity ratio", "setting": "[5]", "result": 6.7}, {"measurement": "ED50", "setting": "Rattus norvegicus", "result": 2.6, "unit": "mg/kg"}, {"measurement": "TD50", "setting": "[6]", "result": "< 250", "unit": "mg/kg"}, {"measurement": "TD50", "setting": "[10]", "result": "> 125", "unit": "mg/kg"}]}, {"smiles": "CC(=O)N[C@@H](C)C(=O)NCc1ccccc1", "values": [{"measurement": "selectivity ratio", "setting": "[5]", "result": 1.5}]}, {"smiles": "CC(=O)N[C@H](C)C(=O)NCc1ccccc1", "values": [{"measurement": "ED50", "setting": "Mus musculus [1]; [11]", "result": 55, "unit": "mg/kg"}, {"measurement": "selectivity ratio", "setting": "[5]", "result": 3.9}, {"measurement": "ED50", "setting": "Rattus norvegicus", "result": 28, "unit": "mg/kg"}, {"measurement": "selectivity ratio", "setting": "[7]", "result": "> 36"}]}, {"smiles": "COC[C@@H](NC(C)=O)C(=O)NCc1ccccc1", "note": "[LACOSAMIDE]", "values": [{"measurement": "TD50", "setting": "[6]", "result": "> 500", "unit": "mg/kg"}]}, {"smiles": "O=C1NC(=O)C(c2ccccc2)(c2ccccc2)N1", "note": "[PHENYTOIN]", "values": [{"measurement": "ED50", "setting": "Mus musculus [1]; [11]", "result": 6.5, "unit": "mg/kg"}, {"measurement": "selectivity ratio", "setting": "[3]", "result": 6.6}, {"measurement": "ED50", "setting": "Rattus norvegicus", "result": 23, "unit": "mg/kg"}, {"measurement": "selectivity ratio", "setting": "[7]", "result": "> 22"}]}, {"smiles": "CCCC(CCC)C(=O)O", "note": "[VALPROIC ACID]", "values": [{"measurement": "ED50", "setting": "Mus musculus [1]; [11]", "result": 290, "unit": "mg/kg"}, {"measurement": "ED50", "setting": "Rattus norvegicus", "result": 400, "unit": "mg/kg"}]}]}
